Results reported in ChEMBL document CHEMBL1139282, “6-Bicycloaryl substituted (S)- and (R)-5,6-dihydro-2H-pyran-2-ones: asymmetric synthesis, and anti-proliferative properties” (Bioorg Med Chem, 2009).

Key:
Format in all cases: functional, cell-based
MCF7 [1] = experiment: Cytotoxicity against human MCF7 cells after 48 hrs by MTT assay; details: MCF7, 48 h
Procedure, shortened: (§1)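 PC-3 kept in DMEM with 5% FBS, MCF-7 in RPMI-1640 with 15% FBS, both used at passages 10-20. Seeded at 1×10^4 cells/well, attached 24 h, then treated 48 h at 0.01-50 µM with final 1% DMSO, in triplicate. Wells PBS-washed, diluted MTT stock (1:10) added for 3.5 h, plates centrifuged before formazan read-out.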

PC-3 [2] = experiment: Cytotoxicity against human PC3 cells after 48 hrs by MTT assay; details: PC-3, 48 h; procedure, shortened: as §1
MCF7 [3] = experiment: Cytotoxicity against human MCF7 cells after 72 hrs by MTT assay; details: MCF7, 72 h
Procedure, shortened: (§2)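 ATCC-sourced lines grown at 37 °C, 5% CO2 in RPMI-1640 or DMEM with 5-10% FBS plus penicillin/streptomycin. Cells exposed to a range of doses for 72 h at 37 °C. MTT added, medium removed 4 h later, formazan dissolved in DMSO and read at 570-690 nm. IC50 from three independent assays, two wells each, via % viability.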

LNCaP = experiment: Cytotoxicity against human LNCAP cells after 72 hrs by MTT assay; procedure, shortened: as §2
DU-145 = experiment: Cytotoxicity against human DU145 cells after 72 hrs by MTT assay; details: DU-145, 72 h; procedure, shortened: as §2
PC-3 [4] = experiment: Cytotoxicity against human PC3 cells after 72 hrs by MTT assay; details: PC-3, 72 h; procedure, shortened: as §2

SMILES	IC50 (MCF7 [1]) [µM]	IC50 (PC-3 [2]) [µM]	IC50 (MCF7 [3]) [µM]	IC50 (LNCaP) [µM]	IC50 (DU-145) [µM]	IC50 (PC-3 [4]) [µM]
C=CC[C@@H](OC(=O)C=C)c1cccc(Oc2ccccc2)c1	> 50	> 50	–	–	–	–
O=C1C=CC[C@@H](c2ccc3ccccc3c2)O1	–	–	37	15	28	12
Cc1ccc2ccccc2c1[C@H]1CC=CC(=O)O1	2.6	0.13	–	–	–	–
O=C1C=CC[C@H](c2ccc3ccccc3c2)O1	–	–	19	11	12	3
O=C1C=CC[C@H](c2cnc3ccccc3c2)O1	3.2	2.5	–	–	–	–
O=C1C=CC[C@H](c2cccc3ccccc23)O1	2.6	0.8	–	–	–	–
O=C1C=CC[C@H](c2ccnc3ccccc23)O1	32.5	9.8	–	–	–	–
C=CC[C@@H](OC(=O)C=C)c1c(C)ccc2ccccc12	10.4	8.8	–	–	–	–
C=CC[C@@H](OC(=O)C=C)c1cccc2ccccc12	> 50	22.9	–	–	–	–
O=C1C=CC[C@H](c2cccc(Oc3ccccc3)c2)O1	> 50	11	–	–	–	–
C=CC[C@@H](OC(=O)C=C)c1cnc2ccccc2c1	28.8	16.3	–	–	–	–
C=CC[C@@H](OC(=O)C=C)c1ccnc2ccccc12	13.2	15	–	–	–	–
Cc1ccc([C@H]2CC=CC(=O)O2)c2ccccc12	0.44	0.05	–	–	–	–
C=CC[C@@H](OC(=O)C=C)c1ccc(C)c2ccccc12	33.1	45	–	–	–	–
O=C1C=CC[C@H](/C=C/c2ccccc2)O1 [GONIOTHALAMIN]	–	–	28	12	19	4
